Reference: ChEMBL document CHEMBL1122835, “Synthesis and pharmacology of the potent angiotensin-converting enzyme inhibitor N-[1(S)-(ethoxycarbonyl)-3-phenylpropyl]-(S)-alanyl-(S)-pyroglutamic acid” (J Med Chem, 1985)

What was measured:
[1] = test system: Rattus norvegicus; experiment: Hypotensive activity was determined in low-sodium treated rat, dose 10 mg/kg administered orally at 2 hr; type: functional; conditions: route oral
How it was run: (§1)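 Male CD rats, 11 weeks old, kept on a sodium-deficient diet for 3 weeks and fasted overnight, were dosed orally with aqueous solutions (5 mL/kg), water as control. Systolic pressure measured by tail cuff at the stated post-dose time. ANOVA with Duncan's test.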

[2] = test system: Rattus norvegicus; experiment: Effect on systolic blood pressure was determined in renal hypertensive rat, administered orally at a dose 10 mg/kg; type: functional, Artery; conditions: route oral
How it was run: (§2)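 Renal hypertensive rats were prepared by clipping the left renal artery (0.22-mm clip) in 4-week-old male CD rats and held 6 weeks. Overnight-fasted rats were dosed orally with aqueous solution (5 mL/kg), water as control. Tail-cuff systolic pressure and heart rate measured 2 h post-dose. ANOVA with Duncan's test; ED30 by linear regression.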

[3] = test system: Rattus norvegicus; experiment: Change in heart rate was determined at a dose 10 mg/kg; type: functional
How it was run: (§3)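 Male SHR, 13 weeks old, given HCTZ 25 mg/kg po in 0.25% methylcellulose daily for 3 days. Drug given orally in water (5 mL/kg) 1 h after the third dose. Tail-cuff systolic pressure and pulse-count heart rate taken 1.5 h later after 20 min warming at 38 °C. ANOVA with Duncan's test; ED30 by linear regression.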

[4] = test system: Rattus norvegicus; experiment: Effect on systolic blood pressure was determined in renal hypertensive rat, administered orally at a dose 3 mg/kg; type: functional, Artery; conditions: route oral; how it was run: as §2
[5] = test system: Rattus norvegicus; experiment: Percent change was determined in bradykinin depressor response in anesthetized normotensive rat, administered intravenously at dose 0.030 mg/kg; type: functional; conditions: dose 0.03 mg/kg; route intravenous
How it was run: (§4)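 Male Charles River CD rats (380–500 g), pentobarbital Na 15 mg/kg plus barbital 220 mg/kg ip, tracheotomized, femoral artery/vein cannulated, kept at 37 °C. Control bradykinin 1 μg/kg iv depressor response, separate from angiotensin tests; drug iv in 0.9% saline (1 mL/kg, free base) 10 min later, Bk 5 min after each cumulative dose (0.0033–0.27 mg/kg). Maximum fall in arterial pressure versus control response; N = 8.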

[6] = test system: Rattus norvegicus; experiment: Percent change was determined in bradykinin depressor response in anesthetized normotensive rat, administered intravenously at dose 0.0033 mg/kg; type: functional; conditions: route intravenous
How it was run: (§5)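 Anesthetized (pentobarbital/barbital ip) male Charles River CD rats, 380–500 g, kept at 37 °C. Femoral artery blood pressure recorded. Control depressor response to bradykinin 1 μg/kg iv, then cumulative iv drug in 0.9% saline (1 mL/kg), 0.0033–0.27 mg/kg. Bk challenge 5 min after each dose. ED50 = dose giving a 50% change from control, by linear regression; N = 8.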

[7] = test system: Rattus norvegicus; experiment: Effect on systolic blood pressure was determined in renal hypertensive rat, administered orally at a dose 100 mg/kg; type: functional, Artery; conditions: route oral; how it was run: as §2
[8] = test system: Rattus norvegicus; experiment: Effect on vasopressor response caused by angiotensin I (AI) in anesthetized normotensive rat, administered intravenously at dose 0.090 mg/kg; type: functional; conditions: dose 0.09 mg/kg; route intravenous
How it was run: (§6)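 Male Charles River CD rats, 380–500 g, anesthetized with pentobarbital Na 15 mg/kg plus barbital 220 mg/kg ip, held at 37 °C. Femoral artery pressure recorded. AI 0.3 μg/kg and AII 0.1 μg/kg given iv as challenges. Cumulative iv drug in saline, 0.01–0.81 mg/kg, each dose followed by AI/AII challenges at 5-min intervals. ED50 = 50% change from control response, by linear regression.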

[9] = test system: Rattus norvegicus; experiment: Effect on vasopressor response caused by angiotensin I (AI) in anesthetized normotensive rat, administered intravenously at dose 0.81 mg/kg; type: functional; conditions: route intravenous; how it was run: as §6
[10] = test system: Canis familiaris; experiment: Effect on pressor response of angiotensin II in anesthetized dog, dose 0.3 mg/kg administered intravenously; type: functional, Canis lupus familiaris; conditions: route intravenous
How it was run: (§7)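 Mongrel dogs, 7.3–15.5 kg, anesthetized with barbital/pentobarbital iv, tracheotomized and vagotomized, n = 4. Cumulative iv doses in saline (0.2 mL/kg) spaced 30 min apart. AI and AII 1 μg/kg iv challenges given after each dose; the second pre-dose set served as control.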

[11] = test system: Rattus norvegicus; experiment: Change in heart rate was determined in renal hypertensive rat, administered orally at a dose 10 mg/kg; type: functional; conditions: route oral; how it was run: as §2
[12] = test system: Rattus norvegicus; experiment: Hypotensive activity was determined in low-sodium treated rat, dose 3 mg/kg administered orally at 5 hr; type: functional; conditions: route oral; how it was run: as §1
[13] = test system: Canis familiaris; experiment: Effect on pressor response of angiotensin II in conscious dog at 60-65 min, dose 1 mg/kg administered orally; type: functional, Canis lupus familiaris; conditions: route oral
How it was run: (§8)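 Conscious fasted mongrel dogs of both sexes, 6.8–15.3 kg, with femoral cannulas. Drug given orally in 0.25% methylcellulose with 3% glycerin (2 mL/kg), n = 4 per dose. AI 0.3, AII 0.1 and NE 1 μg/kg iv challenges. The second pre-dose set served as control; response measured at 60–65 min post-dose.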

[14] = test system: Rattus norvegicus; experiment: Percent decrease in angiotensin I pressor response was measured in rat, administered intravenously at dose 0.81 mg/kg; type: functional; conditions: route intravenous
How it was run: (§9)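 Anesthetized (pentobarbital Na 15 mg/kg + barbital 220 mg/kg ip), tracheotomized male Charles River CD rats, 380–500 g, femoral cannulas, heated board at 37 °C. Control pressor responses to angiotensin I 0.3 μg/kg then angiotensin II 0.1 μg/kg iv; drug iv in 0.9% saline (free base), AI and AII repeated at 5-min intervals, cumulative 0.01–0.81 mg/kg. Peak arterial pressure rise versus control.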

[15] = test system: Rattus norvegicus; experiment: Activity against the bradykinin Response in anesthetized normotensive rat, administered intravenously at dose 0.030 mg/kg; type: functional; conditions: dose 0.03 mg/kg; route intravenous; how it was run: as §5
[16] = test system: Rattus norvegicus; experiment: Percent decrease in angiotensin I pressor response was measured in rat, administered intravenously at dose 0.030 mg/kg; type: functional; conditions: dose 0.03 mg/kg; route intravenous; how it was run: as §9
[17] = test system: Rattus norvegicus; experiment: Hypotensive activity was determined in low-sodium treated rat, dose 30 mg/kg administered orally at 2 hr; type: functional; conditions: route oral; how it was run: as §1
[18] = test system: Rattus norvegicus; experiment: Hypotensive activity was determined in low-sodium treated rat, dose 3 mg/kg administered orally at 2 hr; type: functional; conditions: route oral; how it was run: as §1
[19] = test system: Canis familiaris; experiment: Effect on pressor response of angiotensin I in anesthetized dog, dose 0.9 mg/kg administered intravenously; type: functional, Canis lupus familiaris; conditions: route intravenous; how it was run: as §7
[20] = test system: Rattus norvegicus; experiment: Change in heart rate was determined at a dose 30 mg/kg; type: functional; how it was run: as §3
[21] = test system: Rattus norvegicus; experiment: Decrease in systolic blood pressure of Spontaneous Hypertensive Rats (SHR) pretreated with hydrochlorothiazide upon oral administration at 3 mm/kg; type: functional, Artery; how it was run: as §3
[22] = test system: Rattus norvegicus; experiment: Activity against the bradykinin Response in anesthetized normotensive rat, administered intravenously at dose 0.010 mg/kg; type: functional; conditions: dose 0.01 mg/kg; route intravenous; how it was run: as §5
[23] = test system: Rattus norvegicus; experiment: Percent change was determined in bradykinin depressor response in anesthetized normotensive rat, administered intravenously at dose 0.010 mg/kg; type: functional; conditions: dose 0.01 mg/kg; route intravenous; how it was run: as §4
[24] = test system: Rattus norvegicus; experiment: Percent change was determined in bradykinin depressor response in anesthetized normotensive rat, administered intravenously at dose 0.090 mg/kg; type: functional; conditions: dose 0.09 mg/kg; route intravenous; how it was run: as §4
[25] = test system: Canis familiaris; experiment: Effect on pressor response of angiotensin I in anesthetized dog, dose 0.3 mg/kg administered intravenously; type: functional, Canis lupus familiaris; conditions: route intravenous; how it was run: as §7
[26] = test system: Rattus norvegicus; experiment: Change in heart rate was determined in renal hypertensive rat, administered orally at a dose 30 mg/kg; type: functional; conditions: route oral; how it was run: as §2
[27] = test system: Rattus norvegicus; experiment: Activity against the bradykinin Response in anesthetized normotensive rat, administered intravenously at dose 0.090 mg/kg; type: functional; conditions: dose 0.09 mg/kg; route intravenous; how it was run: as §5
[28] = test system: Rattus norvegicus; experiment: Decrease in systolic blood pressure of Spontaneous Hypertensive Rats (SHR) pretreated with hydrochlorothiazide upon oral administration at 30 mm/kg; type: functional, Artery; how it was run: as §3
[29] = test system: Canis familiaris; experiment: Effect on pressor response of angiotensin I in conscious dog at 60-65 min, dose 1 mg/kg administered orally; type: functional, Canis lupus familiaris; conditions: route oral; how it was run: as §8

`CCOC(=O)[C@H](CCc1ccccc1)N[C@@H](C)C(=O)N1C(=O)CC[C@H]1C(=O)O` was tested, and the Activity [1] was 148 mmHg, the Activity [2] was 204 mmHg and the Heart rate [3] was 369 beats min-1. It also gave an Activity [4] of 220 mmHg, a Change [5] of 69% and a Change [6] of 22%. For the same compound, the Activity [7] was 186 mmHg, the Response [8] was 33 mmHg and the Response [9] was 4 mmHg. For the same compound, the Blood pressure [10] was 68 mmHg, the Heart rate [11] was 438 beats min-1 and the Activity [12] was 153 mmHg. It also gave a Blood pressure [13] of 48 mmHg, a Decrease [14] of 92% and a Response [15] of -61 mmHg. It also gave a Decrease [16] of 19%, an Activity [17] of 135 mmHg and an Activity [18] of 154 mmHg. It also gave a Blood pressure [19] of 28 mmHg, a Heart rate [20] of 381 beats min-1 and a Blood pressure [21] of 211 mmHg. It also gave a Response [22] of -58 mmHg, a Change [23] of 61% and a Change [24] of 69%. It also gave a Blood pressure [25] of 46 mmHg, a Heart rate [26] of 481 beats min-1 and a Response [27] of -61 mmHg. For the same compound, the Blood pressure [28] was 190 mmHg and the Blood pressure [29] was 23 mmHg.
